Key:
[1] = Volume of distribution at steady state in beagle dog plasma at 0.2 mg/kg, iv and 0.2 mg/kg, po by LC-MS/MS method; format: ADME, organism-based, Canis lupus familiaris; details: beagle, plasma, read-out: Vdss
Procedure, shortened: (§1)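 Dogs dosed iv and po in N-in-1 (cassette) format. The same vehicle was used for both routes: 70% water, 10% ethanol, 10% dimethylacetamide, 10% polypropylene glycol.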

[2] = Oral bioavailability in beagle dog plasma at 0.2 mg/kg by LC-MS/MS method; format: ADME, organism-based, Canis lupus familiaris; procedure, shortened: as §1
[3] = AUC in beagle dog plasma at 0.2 mg/kg, iv and 0.2 mg/kg, po by LC-MS/MS method; format: ADME, organism-based, Canis lupus familiaris; procedure, shortened: as §1
Coagulation factor XI = Coagulation factor XI (Homo sapiens, UniProt P03951)
Coagulation factor XI, sequence (P03951 19-387 limits assumed): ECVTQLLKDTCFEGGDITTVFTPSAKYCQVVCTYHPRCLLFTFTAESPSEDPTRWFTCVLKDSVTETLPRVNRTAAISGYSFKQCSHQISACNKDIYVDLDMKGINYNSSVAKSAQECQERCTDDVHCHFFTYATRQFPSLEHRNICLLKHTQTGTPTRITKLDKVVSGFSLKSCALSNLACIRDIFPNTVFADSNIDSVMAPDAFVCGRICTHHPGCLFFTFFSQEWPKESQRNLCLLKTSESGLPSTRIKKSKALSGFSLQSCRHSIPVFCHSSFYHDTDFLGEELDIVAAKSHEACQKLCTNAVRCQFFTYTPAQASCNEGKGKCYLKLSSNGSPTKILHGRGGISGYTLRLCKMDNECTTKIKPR
Coagulation factor XI, sequence (P03951 388-625 limits assumed): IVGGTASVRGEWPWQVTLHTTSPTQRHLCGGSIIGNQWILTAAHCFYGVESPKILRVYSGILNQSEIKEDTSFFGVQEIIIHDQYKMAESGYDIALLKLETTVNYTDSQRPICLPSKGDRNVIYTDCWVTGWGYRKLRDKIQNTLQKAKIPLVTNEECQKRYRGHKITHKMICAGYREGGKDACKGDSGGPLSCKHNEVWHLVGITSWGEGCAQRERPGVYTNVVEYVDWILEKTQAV

Plasma = assay: Anticoagulant activity in human plasma assessed as concentration required for 50% increase in activated partial thromboplastin time by automated coagulation analyzer; format: functional
Procedure, shortened: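 aPTT clotting assay in pooled normal human plasma on an automated coagulation analyzer with commercial reagents. EC1.5x is the inhibitor plasma concentration giving a 50% increase in clotting time over the no-inhibitor control.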

[4] = Clearance in beagle dog plasma at 0.2 mg/kg, iv and 0.2 mg/kg, po administered in cassette format by LC-MS/MS method; format: ADME, organism-based, Canis lupus familiaris; details: beagle, plasma; procedure, shortened: as §1
[5] = Half life in beagle dog plasma at 0.2 mg/kg, iv and 0.2 mg/kg, po by LC-MS/MS method; format: ADME, organism-based, Canis lupus familiaris; details: beagle, plasma; procedure, shortened: as §1
[6] = Oral bioavailability in beagle dog plasma at 0.43 mg/kg by LC-MS/MS method; format: ADME, organism-based, Canis lupus familiaris; procedure, shortened: as §1
[7] = Inhibition of human […] chymotrypsin assessed as reduction in release of p-nitroaniline after 10 to 120 mins by Michaelis-Menten equation analysis
Canis familiaris [8] = assay: Clearance in beagle dog plasma at 0.27 mg/kg, iv and 0.43 mg/kg, po administered in cassette format by LC-MS/MS method; format: ADME, organism-based, Canis lupus familiaris; details: in vivo; procedure, shortened: as §1
Canis familiaris [9] = assay: Half life in beagle dog plasma at 0.27 mg/kg, iv and 0.43 mg/kg, po by LC-MS/MS method; format: ADME, organism-based, Canis lupus familiaris; details: in vivo; procedure, shortened: as §1
Canis familiaris [10] = assay: Volume of distribution at steady state in beagle dog plasma at 0.27 mg/kg, iv and 0.43 mg/kg, po by LC-MS/MS method; format: ADME, organism-based, Canis lupus familiaris; details: in vivo; procedure, shortened: as §1
[11] = Volume of distribution at steady state in beagle dog plasma at 0.19 mg/kg, iv and 0.19 mg/kg, po by LC-MS/MS method; format: ADME, organism-based, Canis lupus familiaris; details: read-out: Vdss; procedure, shortened: as §1
[12] = Oral bioavailability in beagle dog plasma at 0.19 mg/kg by LC-MS/MS method; format: ADME, organism-based, Canis lupus familiaris; procedure, shortened: as §1
[13] = AUC in beagle dog plasma at 0.19 mg/kg, iv and 0.19 mg/kg, po by LC-MS/MS method; format: ADME, organism-based, Canis lupus familiaris; procedure, shortened: as §1
[14] = Clearance in beagle dog plasma at 0.19 mg/kg, iv and 0.19 mg/kg, po administered in cassette format by LC-MS/MS method; format: ADME, organism-based, Canis lupus familiaris; procedure, shortened: as §1
[15] = Half life in beagle dog plasma at 0.19 mg/kg, iv and 0.19 mg/kg, po by LC-MS/MS method; format: ADME, organism-based, Canis lupus familiaris; procedure, shortened: as §1
[16] = Volume of distribution at steady state in beagle dog plasma at 0.25 mg/kg, iv and 0.2 mg/kg, po by LC-MS/MS method; format: ADME, organism-based, Canis lupus familiaris; details: read-out: Vdss; procedure, shortened: as §1
[17] = AUC in beagle dog plasma at 0.25 mg/kg, iv and 0.2 mg/kg, po by LC-MS/MS method; format: ADME, organism-based, Canis lupus familiaris; procedure, shortened: as §1
Canis familiaris [18] = assay: AUC in beagle dog plasma at 1 mg/kg, po dosed in discrete format by LC-MS/MS method; format: ADME, organism-based, Canis lupus familiaris; details: in vivo
Procedure, shortened: (§2)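 Discrete oral dosing in dog at 1 mpk. Oral vehicle: 70% PEG400, 20% TPGS, 10% ethanol.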

Coagulation factor X = Coagulation factor X (Homo sapiens, UniProt P00742); assay: Inhibition of human coagulation factor 10a assessed as reduction in release of p-nitroaniline after 10 to 120 mins by Michaelis-Menten equation analysis
Coagulation factor X, sequence (P00742 41-179 limits assumed): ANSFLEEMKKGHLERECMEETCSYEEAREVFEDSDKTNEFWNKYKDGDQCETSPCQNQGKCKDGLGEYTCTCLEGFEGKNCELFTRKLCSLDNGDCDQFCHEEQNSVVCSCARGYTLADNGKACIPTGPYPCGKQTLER
Coagulation factor X, sequence (P00742 235-488 limits assumed): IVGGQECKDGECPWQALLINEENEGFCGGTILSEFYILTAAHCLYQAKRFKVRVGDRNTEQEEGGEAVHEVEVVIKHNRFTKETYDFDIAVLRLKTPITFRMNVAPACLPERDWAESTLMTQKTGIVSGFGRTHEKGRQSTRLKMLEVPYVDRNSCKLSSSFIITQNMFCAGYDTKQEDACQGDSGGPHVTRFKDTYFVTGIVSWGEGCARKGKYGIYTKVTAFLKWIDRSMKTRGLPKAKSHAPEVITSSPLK
Procedure, shortened: (§3)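 Purified human enzymes with commercial synthetic peptide substrates. IC50 from 4–11 inhibitor concentrations, run in duplicate at a fixed substrate concentration (standard error <20%). Ki = IC50/(1+S/Km), assuming competitive inhibition.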

Prothrombin = Prothrombin (Homo sapiens, UniProt P00734); assay: Inhibition of human coagulation thrombin assessed as reduction in release of p-nitroaniline after 10 to 120 mins by Michaelis-Menten equation analysis; procedure, shortened: as §3
Trypsin = Trypsin (Homo sapiens, UniProt P07477+P07478+P35030); assay: Inhibition of human coagulation trypsin assessed as reduction in release of p-nitroaniline after 10 to 120 mins by Michaelis-Menten equation analysis; format: protein assay; procedure, shortened: as §3
Plasma kallikrein = Plasma kallikrein (Homo sapiens, UniProt P03952); assay: Inhibition of human plasma kallikrein assessed as reduction in release of p-nitroaniline after 10 to 120 mins by Michaelis-Menten equation analysis; format: cell-free; procedure, shortened: as §3
Plasma kallikrein, sequence (P03952 20-390 limits assumed): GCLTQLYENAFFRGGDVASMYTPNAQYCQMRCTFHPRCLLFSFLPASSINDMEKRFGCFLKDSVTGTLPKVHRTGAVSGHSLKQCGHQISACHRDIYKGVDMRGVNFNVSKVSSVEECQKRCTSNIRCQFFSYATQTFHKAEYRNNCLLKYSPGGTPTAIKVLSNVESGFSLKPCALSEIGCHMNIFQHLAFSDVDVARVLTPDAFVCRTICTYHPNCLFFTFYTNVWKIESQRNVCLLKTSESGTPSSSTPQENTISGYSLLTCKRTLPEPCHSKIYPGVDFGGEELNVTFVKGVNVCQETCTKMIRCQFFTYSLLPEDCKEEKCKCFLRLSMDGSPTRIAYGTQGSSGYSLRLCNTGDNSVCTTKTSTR
Plasma kallikrein, sequence (P03952 391-638 limits assumed): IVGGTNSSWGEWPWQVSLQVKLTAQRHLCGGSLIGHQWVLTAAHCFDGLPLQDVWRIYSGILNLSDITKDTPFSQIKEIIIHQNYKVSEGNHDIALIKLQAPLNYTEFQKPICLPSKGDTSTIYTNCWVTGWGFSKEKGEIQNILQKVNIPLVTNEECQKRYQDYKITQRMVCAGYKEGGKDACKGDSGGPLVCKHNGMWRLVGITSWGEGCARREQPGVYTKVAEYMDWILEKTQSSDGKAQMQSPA

[19] = biological target: Vitamin K-dependent protein C (Homo sapiens, UniProt P04070); assay: Inhibition of human activated protein C assessed as reduction in release of p-nitroaniline after 10 to 120 mins by Michaelis-Menten equation analysis; procedure, shortened: as §3
Vitamin K-dependent protein C, sequence (P04070 43-197 limits assumed): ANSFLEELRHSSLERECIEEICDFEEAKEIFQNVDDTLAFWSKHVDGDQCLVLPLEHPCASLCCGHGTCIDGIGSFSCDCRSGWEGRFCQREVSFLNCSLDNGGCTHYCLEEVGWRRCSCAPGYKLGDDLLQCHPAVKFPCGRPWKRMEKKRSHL
Vitamin K-dependent protein C, sequence (P04070 212-461 limits assumed): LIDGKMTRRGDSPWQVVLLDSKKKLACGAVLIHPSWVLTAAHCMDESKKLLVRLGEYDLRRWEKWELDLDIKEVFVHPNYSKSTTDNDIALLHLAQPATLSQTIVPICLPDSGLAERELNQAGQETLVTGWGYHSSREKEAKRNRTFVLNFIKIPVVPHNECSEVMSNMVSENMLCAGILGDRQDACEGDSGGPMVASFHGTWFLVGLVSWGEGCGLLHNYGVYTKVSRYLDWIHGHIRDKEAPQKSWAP

Plasminogen = Plasminogen (Homo sapiens, UniProt P00747); assay: Inhibition of human plasmin assessed as reduction in release of p-nitroaniline after 10 to 120 mins by Michaelis-Menten equation analysis; procedure, shortened: as §3
Plasminogen, sequence (P00747 97-580 limits assumed): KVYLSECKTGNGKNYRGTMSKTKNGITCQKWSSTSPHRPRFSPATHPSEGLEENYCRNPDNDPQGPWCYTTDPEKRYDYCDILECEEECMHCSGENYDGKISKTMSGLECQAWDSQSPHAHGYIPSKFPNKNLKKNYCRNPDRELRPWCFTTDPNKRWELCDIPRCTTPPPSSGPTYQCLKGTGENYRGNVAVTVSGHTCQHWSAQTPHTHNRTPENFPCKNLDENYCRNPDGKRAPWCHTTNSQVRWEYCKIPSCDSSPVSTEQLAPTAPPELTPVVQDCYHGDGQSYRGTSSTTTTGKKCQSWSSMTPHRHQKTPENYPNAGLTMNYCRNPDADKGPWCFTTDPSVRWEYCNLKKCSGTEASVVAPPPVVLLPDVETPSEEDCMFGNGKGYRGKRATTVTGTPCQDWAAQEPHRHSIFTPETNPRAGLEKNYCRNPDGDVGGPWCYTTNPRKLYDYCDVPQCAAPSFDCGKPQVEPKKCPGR
Plasminogen, sequence (P00747 581-810 limits assumed): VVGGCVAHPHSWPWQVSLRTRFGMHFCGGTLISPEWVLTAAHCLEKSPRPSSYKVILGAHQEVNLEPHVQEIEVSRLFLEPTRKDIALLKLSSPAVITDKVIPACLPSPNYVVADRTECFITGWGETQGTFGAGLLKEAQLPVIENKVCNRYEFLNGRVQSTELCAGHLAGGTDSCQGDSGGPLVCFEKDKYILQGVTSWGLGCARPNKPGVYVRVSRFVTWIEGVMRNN

[20] = biological target: Tissue-type plasminogen activator (Homo sapiens, UniProt P00750); assay: Inhibition of human TPA assessed as reduction in release of p-nitroaniline after 10 to 120 mins by Michaelis-Menten equation analysis; procedure, shortened: as §3
Tissue-type plasminogen activator, sequence (P00750 whole entry): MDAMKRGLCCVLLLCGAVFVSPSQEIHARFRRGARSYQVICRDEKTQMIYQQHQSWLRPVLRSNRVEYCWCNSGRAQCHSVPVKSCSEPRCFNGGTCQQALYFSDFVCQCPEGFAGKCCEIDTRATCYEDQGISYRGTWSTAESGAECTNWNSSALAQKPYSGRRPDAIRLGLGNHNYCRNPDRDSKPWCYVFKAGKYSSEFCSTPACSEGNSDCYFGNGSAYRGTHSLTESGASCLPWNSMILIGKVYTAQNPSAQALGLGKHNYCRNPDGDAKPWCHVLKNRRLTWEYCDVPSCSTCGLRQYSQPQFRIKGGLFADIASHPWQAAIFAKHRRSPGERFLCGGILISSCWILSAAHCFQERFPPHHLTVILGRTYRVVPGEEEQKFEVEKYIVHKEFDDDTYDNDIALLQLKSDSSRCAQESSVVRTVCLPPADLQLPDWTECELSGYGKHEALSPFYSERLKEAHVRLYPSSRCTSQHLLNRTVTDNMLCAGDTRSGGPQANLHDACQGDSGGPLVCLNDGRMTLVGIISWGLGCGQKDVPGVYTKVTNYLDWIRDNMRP

[21] = biological target: Urokinase-type plasminogen activator (Homo sapiens, UniProt P00749); assay: Inhibition of human urokinase assessed as reduction in release of p-nitroaniline after 10 to 120 mins by Michaelis-Menten equation analysis; procedure, shortened: as §3
Coagulation factor VII = biological target: T1, Coagulation factor VII (Homo sapiens, UniProt P08709); assay: Inhibition of human coagulation factor 7a assessed as reduction in release of p-nitroaniline after 10 to 120 mins by Michaelis-Menten equation analysis; procedure, shortened: as §3
T1 sequence (P08709 whole entry): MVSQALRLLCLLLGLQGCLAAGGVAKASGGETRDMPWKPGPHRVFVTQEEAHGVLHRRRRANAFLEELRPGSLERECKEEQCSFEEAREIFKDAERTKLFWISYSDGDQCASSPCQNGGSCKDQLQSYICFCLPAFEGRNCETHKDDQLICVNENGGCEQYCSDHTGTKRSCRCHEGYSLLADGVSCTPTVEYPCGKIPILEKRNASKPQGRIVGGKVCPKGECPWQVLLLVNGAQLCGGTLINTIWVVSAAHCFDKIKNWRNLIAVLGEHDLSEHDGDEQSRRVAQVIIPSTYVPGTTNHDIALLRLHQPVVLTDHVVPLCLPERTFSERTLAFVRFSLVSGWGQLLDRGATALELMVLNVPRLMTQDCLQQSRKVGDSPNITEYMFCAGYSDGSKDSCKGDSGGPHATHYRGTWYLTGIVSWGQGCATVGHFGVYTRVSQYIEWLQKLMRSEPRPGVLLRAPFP

Canis familiaris [22] = assay: Oral bioavailability in beagle dog plasma at 1 mg/kg dosed in discrete format by LC-MS/MS method; format: ADME, organism-based, Canis lupus familiaris; details: in vivo; procedure, shortened: as §2
Canis familiaris [23] = assay: Clearance in beagle dog plasma at 0.25 mg/kg, iv and 0.2 mg/kg, po administered in cassette format by LC-MS/MS method; format: ADME, organism-based, Canis lupus familiaris; details: in vivo; procedure, shortened: as §1
[24] = Half life in beagle dog plasma at 0.25 mg/kg, iv and 0.2 mg/kg, po by LC-MS/MS method; format: ADME, organism-based, Canis lupus familiaris; procedure, shortened: as §1
[25] = Oral bioavailability in beagle dog plasma at 0.62 mg/kg by LC-MS/MS method; format: ADME, organism-based, Canis lupus familiaris; procedure, shortened: as §1
[26] = AUC in beagle dog plasma at 0.28 mg/kg, iv and 0.62 mg/kg, po by LC-MS/MS method; format: ADME, organism-based, Canis lupus familiaris; procedure, shortened: as §1
Coagulation factor IX = Coagulation factor IX (Homo sapiens, UniProt P00740); assay: Inhibition of human coagulation factor 9a assessed as reduction in release of p-nitroaniline after 10 to 120 mins by Michaelis-Menten equation analysis; procedure, shortened: as §3
Coagulation factor IX, sequence (P00740 47-191 limits assumed): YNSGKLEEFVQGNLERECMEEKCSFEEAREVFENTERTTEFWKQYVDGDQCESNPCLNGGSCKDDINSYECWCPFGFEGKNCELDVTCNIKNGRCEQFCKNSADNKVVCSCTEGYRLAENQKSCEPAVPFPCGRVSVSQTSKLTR
Coagulation factor IX, sequence (P00740 227-461 limits assumed): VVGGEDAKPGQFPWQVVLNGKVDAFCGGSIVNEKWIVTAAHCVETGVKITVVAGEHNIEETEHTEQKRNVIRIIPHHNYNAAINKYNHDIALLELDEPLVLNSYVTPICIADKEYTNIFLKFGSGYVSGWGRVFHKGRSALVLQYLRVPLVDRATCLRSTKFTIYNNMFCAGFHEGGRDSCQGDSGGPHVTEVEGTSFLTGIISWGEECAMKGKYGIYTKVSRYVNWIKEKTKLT

[27] = Clearance in beagle dog plasma at 0.28 mg/kg, iv and 0.62 mg/kg, po administered in cassette format by LC-MS/MS method; format: ADME, organism-based, Canis lupus familiaris; procedure, shortened: as §1
[28] = Half life in beagle dog plasma at 0.28 mg/kg, iv and 0.62 mg/kg, po by LC-MS/MS method; format: ADME, organism-based, Canis lupus familiaris; procedure, shortened: as §1
[29] = Volume of distribution at steady state in beagle dog plasma at 0.28 mg/kg, iv and 0.62 mg/kg, po by LC-MS/MS method; format: ADME, organism-based, Canis lupus familiaris; details: read-out: Vdss; procedure, shortened: as §1

Row | Structure (SMILES) | bioavailability [2] [%] | Ki (Coagulation factor XI) [µM] | EC1.5 (Plasma) [µM] | Ki [7] [µM] | Ki (Coagulation factor X) [µM] | Ki (Prothrombin) [µM] | Ki (Trypsin) [µM] | Ki (Plasma kallikrein) [µM] | Ki [19] [µM] | Ki (Plasminogen) [µM] | Ki [20] [µM] | Ki [21] [µM] | Ki (Coagulation factor VII) [µM] | further results
1 | COC(=O)Nc1ccc(-c2cc([C@H](Cc3ccccc3)NC(=O)/C=C/c3cc(Cl)ccc3-n3cnnn3)ncn2)cc1 | 28 | 0.0067 | 21 |  |  |  |  |  |  |  |  |  |  | Vd [1]: 4 L/kg; AUC [3]: 0.23 µM·h; clearance [4]: 0.122 mL/min/kg; half-life [5]: 6.8 h
2 | NC[C@H]1CC[C@H](C(=O)N[C@@H](Cc2ccccc2)c2cc(-c3ccc4c(N)n[nH]c4c3)ccn2)CC1 |  | 0.0072 | 0.5 | > 20.8 |  |  |  |  |  |  |  |  |  | bioavailability [6]: 0%; clearance (Canis familiaris [8]): 50 mL/min/kg; t1/2 (Canis familiaris [9]): 1.2 h; Vdss (Canis familiaris [10]): 3.4 L/kg
3 | COC(=O)Nc1ccc(-c2cc([C@H](Cc3ccccc3)NC(=O)/C=C/c3cc(Cl)ccc3-n3cnnn3)ccn2)cc1 |  | 0.011 | 26 |  |  |  |  |  |  |  |  |  |  | Vd [11]: 1.6 L/kg; bioavailability [12]: 34%; AUC [13]: 0.28 µM·h; clearance [14]: 5.6 mL/min/kg; half-life [15]: 3.7 h
4 | COC(=O)Nc1ccc(-c2ccnc([C@H](Cc3ccccc3)NC(=O)/C=C/c3cc(Cl)ccc3-n3cnnn3)c2)cc1 | 34 | 0.023 | >40 | 29.5 | 1.13 | > 13.3 | > 6.218 | 1.85 | > 30.2 | 12.5 | 10.5 | > 29.7 | > 13.4 | Vd [16]: 3.9 L/kg; AUC [17]: 0.267 µM·h; AUC (Canis familiaris [18]): 1.878 µM·h; F (Canis familiaris [22]): 53%; clearance (Canis familiaris [23]): 6.1 mL/min/kg; half-life [24]: 8 h
5 | COC(=O)Nc1ccc(-c2ccnc([C@H](Cc3ccccc3)NC(=O)[C@H]3CC[C@H](CN)CC3)c2)cc1 |  | 0.0063 | 2.6 | > 20.8 | > 9 | > 12.6 | 0.101 | 0.042 | > 30.2 | > 22.1 | > 21.9 | > 14.1 | > 12.2 | bioavailability [25]: 63%; AUC [26]: 0.194 µM·h; Ki (Coagulation factor IX): > 34.9 µM; clearance [27]: 0.9 mL/min/kg; half-life [28]: 2.7 h; Vd [29]: 10 L/kg

Reference: ChEMBL document CHEMBL3779805, “Orally bioavailable pyridine and pyrimidine-based Factor XIa inhibitors: Discovery of the methyl N-phenyl carbamate P2 prime group” (Bioorg Med Chem, 2016)
